Laboratory results: PubChem BioAssay
Calls of active or inactive are those of the source.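 The calls were made as follows, unless noted: active = potentiation averaged over duplicate wells exceeding buffer-only control mean by more than 3 SD; inactive = the rest.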

What was measured:
[1] = nonspecific flux increase, KCNQ1-free cells – parental CHO cells, counter-screen for KCNQ1 potentiator project (AID 493006;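 active = duplicate-averaged activation above buffer control mean plus 5 SD of those controls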); conditions: parental CHO-K1 cells, FluxOR thallium flux, at 10 µM; active compounds read high
Method in brief: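 Assay system: Untransfected host CHO-K1 cells with FluxOR thallium dye | Probe or stimulus: Potassium/thallium depolarization pulse | Schedule: Overnight 37 °C plating, 90 min RT dye, 20 min compound | Detection: Kinetic thallium-flux fluorescence | Read-out: Max-minus-min fluorescence over baseline, percent of buffer-to-R-L3 span | Benchmarks: Low control buffer, high control R-L3 activator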

[2] = target: Potassium voltage-gated channel subfamily KQT member 1 (Homo sapiens) (UniProt P51787); test: enhancement of KCNQ1 channel thallium flux – FluxOR thallium flux, CHO cells, duplicates, confirmation (AID 493007); conditions: KCNQ1 cell line, FluxOR thallium flux fluorescence, at 10 µM; active compounds read high, % of reference activator effect, buffer zero;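 as to outcome: cells depolarized by a potassium plus thallium sulfate stimulus after compound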
Potassium voltage-gated channel subfamily KQT member 1 (Homo sapiens), sequence (P51787 whole entry, looked up): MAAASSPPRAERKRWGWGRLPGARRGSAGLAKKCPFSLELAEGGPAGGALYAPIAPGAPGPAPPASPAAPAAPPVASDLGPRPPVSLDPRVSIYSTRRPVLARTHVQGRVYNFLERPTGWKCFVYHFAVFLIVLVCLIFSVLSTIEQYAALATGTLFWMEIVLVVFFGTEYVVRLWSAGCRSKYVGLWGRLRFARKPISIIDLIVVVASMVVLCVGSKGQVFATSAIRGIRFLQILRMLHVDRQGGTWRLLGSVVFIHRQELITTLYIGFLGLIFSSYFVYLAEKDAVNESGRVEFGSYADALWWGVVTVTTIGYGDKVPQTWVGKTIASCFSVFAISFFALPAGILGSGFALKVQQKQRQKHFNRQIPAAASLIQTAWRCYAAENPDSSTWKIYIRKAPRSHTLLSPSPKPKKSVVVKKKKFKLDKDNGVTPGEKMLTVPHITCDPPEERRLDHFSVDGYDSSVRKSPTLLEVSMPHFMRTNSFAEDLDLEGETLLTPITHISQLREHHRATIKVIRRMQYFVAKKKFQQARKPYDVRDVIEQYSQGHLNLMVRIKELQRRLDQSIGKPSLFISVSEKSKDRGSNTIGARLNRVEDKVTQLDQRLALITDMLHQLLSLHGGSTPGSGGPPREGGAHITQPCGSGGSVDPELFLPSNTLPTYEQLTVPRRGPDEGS
Method in brief: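 Material: KCNQ1-expressing CHO cell line; Incubation: FluxOR dye loading 90 min, compound exposure 20 min, room temperature; Detection: FluxOR Tl+ flux fluorescence, 10 s baseline plus 110 s recording; Read-out: percent activation between buffer and R-L3 responses; Control set: buffer-only wells as 0% and R-L3 activator as 100%; Replication: duplicate wells per compound.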

[3] = target: Potassium voltage-gated channel subfamily KQT member 2 (Rattus norvegicus) (UniProt O88943); test: KCNQ2 thallium flux enhancement – KCNQ2-CHO-K1 cells, selectivity assay for KCNQ1 potentiator project (AID 493009;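 active = mean duplicate potentiation above the buffer control mean plus 5 SD of buffer wells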;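 also: assay conditions were tuned for KCNQ1 rather than KCNQ2 modulators; signal is max minus min fluorescence divided by baseline after thallium stimulus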); conditions: FluxOR thallium flux fluorescence, at 10 µM; active compounds read high, scaled: buffer 0, activator control 100
Potassium voltage-gated channel subfamily KQT member 2 (Rattus norvegicus), sequence (O88943 whole entry, looked up): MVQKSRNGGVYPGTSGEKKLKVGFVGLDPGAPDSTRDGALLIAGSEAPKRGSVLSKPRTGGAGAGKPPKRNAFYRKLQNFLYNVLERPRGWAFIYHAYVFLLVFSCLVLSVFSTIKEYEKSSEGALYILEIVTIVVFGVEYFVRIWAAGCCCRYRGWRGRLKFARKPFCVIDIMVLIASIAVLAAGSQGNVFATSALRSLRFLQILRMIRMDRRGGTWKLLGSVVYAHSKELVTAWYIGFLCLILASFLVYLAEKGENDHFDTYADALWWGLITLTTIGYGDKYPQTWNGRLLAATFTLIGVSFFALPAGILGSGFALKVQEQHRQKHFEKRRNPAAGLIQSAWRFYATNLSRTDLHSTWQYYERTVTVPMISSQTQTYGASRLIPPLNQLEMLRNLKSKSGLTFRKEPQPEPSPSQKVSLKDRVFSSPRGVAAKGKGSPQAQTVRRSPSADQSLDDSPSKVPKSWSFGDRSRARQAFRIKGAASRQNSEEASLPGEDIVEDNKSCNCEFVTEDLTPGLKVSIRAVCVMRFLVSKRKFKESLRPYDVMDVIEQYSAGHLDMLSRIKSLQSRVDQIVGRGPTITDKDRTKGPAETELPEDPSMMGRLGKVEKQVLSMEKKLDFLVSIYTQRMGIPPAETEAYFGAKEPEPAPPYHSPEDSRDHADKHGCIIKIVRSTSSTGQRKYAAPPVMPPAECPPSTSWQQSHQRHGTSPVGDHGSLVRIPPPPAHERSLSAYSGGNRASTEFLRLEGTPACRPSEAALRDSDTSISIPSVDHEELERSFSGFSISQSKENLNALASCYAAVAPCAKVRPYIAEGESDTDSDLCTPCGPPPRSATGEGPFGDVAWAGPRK

[4] = target: Potassium voltage-gated channel subfamily KQT member 1 (Homo sapiens) (UniProt P51787); test: KCNQ1 activators by electrophysiology – IonWorks patch clamp, KCNQ1-CHO cells, orthogonal assay for KCNQ1 potentiator project, confirmation (AID 493184;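 active = current rise at least 3 SD above the untreated control mean in each of two repeat wells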;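 as to current potentiation: percent change of the same well's current before compound addition so 0% = no change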); conditions: automated patch clamp current, at 10 µM; active compounds read high
Method in brief: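 assay system = KCNQ1-expressing CHO cells | medium = external bath solution at pH 7.4 | probe or stimulus = 2,000 ms depolarization, -90 to +40 mV | compound dosing = 10 µM final, single point | measured by = automated voltage clamp, amphotericin B perforated patch | measure = percent current increase versus pre-compound level | replication = duplicates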

Compound	activation [1]	potentiation [2]	potentiation [3]	outcome [4]	outcome [1]	outcome [2]	outcome [3]	current potentiation [4]
Fc1cccc2sc(Nc3nnc(-c4ccco4)o3)nc12	354% (active)	100% (active)	381% (active)	inactive	–	–	–	–
Cc1cc(C)nc(CCNC(=O)c2cc(COc3ccccc3)on2)n1	–	–	–	inactive	inactive	inactive	inactive	–
Cc1cc(/C=C2\C(=N)N3N=C(c4ccco4)SC3=NC2=O)c(C)n1Cc1ccccc1	–	37% (active)	–	inactive	inactive	–	inactive	–
Cc1ccccc1C(=O)NCc1ccncc1	–	–	–	inactive	inactive	inactive	inactive	–
CSC(=S)N/N=C/c1ccc(N(C)C)cc1	–	–	–	inactive	inactive	inactive	inactive	–
CC(C)(C)NC(=O)CN(C(=O)CNC(=O)c1cccs1)c1ccc2c(c1)OCCO2	–	–	–	inactive	inactive	inactive	inactive	–
CC(=O)N1N=C(c2ccccc2OC(=O)/C=C/c2ccccc2)CC1c1ccccc1 (stereo not given)	–	–	–	inactive	inactive	inactive	inactive	–
Cn1c(=O)nc2n(Cc3ccccc3)c3ccccc3cc-2c1=O	–	–	–	inactive	inactive	inactive	inactive	–
Cc1cccn2c(=O)nc(SCC(=O)N3N=C(c4cccs4)CC3c3ccc(F)cc3)nc12 (stereo not given)	–	–	–	inactive	inactive	inactive	inactive	–
COc1ccc(-n2c(NCCN(C)C)nc3sc4c(c3c2=O)CCCCC4)cc1	–	–	–	inactive	inactive	inactive	inactive	–
Cc1ccccc1C(=O)NC1CC(C)(C)NC(C)(C)C1	–	–	–	inactive	inactive	inactive	inactive	–
CCC1CCC2(CC1)NNC(=S)NN2	–	–	–	inactive	inactive	inactive	inactive	–
Cc1[nH]n(-c2cccc3ccccc23)c(=O)c1/C=N/c1sc2c(c1C#N)CCC2	204% (active)	122% (active)	288% (active)	inactive	–	–	–	–
Cc1ccc(S(=O)(=O)n2cccc2CO)cc1	–	–	–	inactive	inactive	inactive	inactive	–
Cc1ccc(-n2cnnn2)c2cccnc12	–	–	–	inactive	inactive	inactive	inactive	–
CC(C)C(=O)Nc1c(O)c2ccccc2[nH]c1=O	–	–	–	inactive	inactive	inactive	inactive	–
Cc1ccccc1-c1nc(-c2ccccn2)no1	–	–	–	inactive	inactive	inactive	inactive	–
Cc1cc(Cl)ccc1OCc1n[nH]c(=S)n1C1CCCCC1	190% (active)	129% (active)	212% (active)	inactive	–	–	–	–
OC(c1ccccc1)c1cccnc1 (stereo not given)	146% (active)	22% (active)	155% (active)	inactive	–	–	–	–
O=C(NC(=S)N1CCN(c2ccc([N+](=O)[O-])cc2Cl)CC1)c1ccco1	–	–	–	inactive	inactive	inactive	inactive	–

Compound	activation [1]	potentiation [2]	potentiation [3]	outcome [4]	outcome [1]	outcome [2]	outcome [3]	current potentiation [4]
Cc1noc(C)c1COc1ccc(CC(=O)NCc2ccccc2)cc1	–	–	–	inactive	inactive	inactive	inactive	–
O=C(Nc1ccncc1)c1ccc([N+](=O)[O-])cc1Cl	–	–	–	inactive	inactive	inactive	inactive	–
OCCN1CCN(C2CCC(c3ccc(F)cc3)c3ccc(F)cc32)CC1 (stereo not given)	–	–	–	inactive	inactive	inactive	inactive	–
CCOc1ccc(NC(=O)C2CCN(S(=O)(=O)c3cccnc3)CC2)cc1	–	–	–	inactive	inactive	inactive	inactive	–
O=C(NC(=S)N1CCN(c2c(Cl)cccc2[N+](=O)[O-])CC1)c1cccs1	236% (active)	156% (active)	375% (active)	inactive	–	–	–	–
CCOC(=O)c1cc(CC)sc1NC(=O)CC1Sc2ccc(C(F)(F)F)cc2NC1=O (stereo not given)	–	–	–	inactive	inactive	inactive	inactive	–
CC(NC(=O)c1ccncc1)C(C)(C)C (stereo not given)	–	–	–	inactive	inactive	inactive	inactive	–
Cc1ccc(-n2ncc3c(SCC(=O)NNC(=O)c4ccco4)ncnc32)cc1	–	–	–	inactive	inactive	inactive	inactive	–
CN=C1c2cc3cc(OC)ccc3n2CCN1Cc1ccccc1	–	–	–	inactive	inactive	inactive	inactive	–
COc1ccc(CN2C(=O)C(C)S/C2=N/N=C/c2ccco2)cc1 (stereo not given)	–	–	–	inactive	inactive	inactive	inactive	–
Cc1cccc(NC(=O)c2cccnc2)c1	–	–	–	inactive	inactive	inactive	inactive	–
O=C(O)C(c1ccccc1)N1C(=O)/C(=C\c2ccc(-c3ccc(Br)cc3)o2)SC1=S (stereo not given)	–	17.5% (active)	–	–	inactive	–	inactive	15% (active)
COc1cc(C2NC(=O)NC(O)(C(F)(F)F)C2C(C)=O)cc(OC)c1OC (stereo not given)	–	–	–	inactive	inactive	inactive	inactive	–
CC(Sc1n[nH]c(N)n1)C(=O)NC1CCCCC1C (stereo not given)	152% (active)	37% (active)	172% (active)	inactive	–	–	–	–
O=C(Nc1ccccc1OC(F)F)c1ccc(F)cc1	–	–	–	inactive	inactive	inactive	inactive	–
CCCC(=O)N1CCN(Cc2nc3cc([N+](=O)[O-])ccc3n2C)CC1	–	–	–	inactive	inactive	inactive	inactive	–
CCCN1C(=O)/C(=C/c2ccc(C)s2)NC1=S	395% (active)	194% (active)	412% (active)	inactive	–	–	–	–
Cc1sc(-n2c(C)cc(/C=C3\SC(=S)NC3=O)c2C)c(C#N)c1C	145% (active)	36% (active)	–	inactive	–	–	inactive	–
COc1ccc(-n2nc3c(c2NC(=O)c2ccc4c(c2)OCO4)CS(=O)(=O)C3)cc1	224% (active)	75.5% (active)	206% (active)	inactive	–	–	–	–
COc1cccc(C(=O)NNC(=O)C(=O)Nc2cccc3ccccc23)c1	218% (active)	51.5% (active)	228% (active)	inactive	–	–	–	–

Compound	activation [1]	potentiation [2]	potentiation [3]	outcome [4]	outcome [1]	outcome [2]	outcome [3]	current potentiation [4]
S=c1nc(-c2ccccc2)[nH]c2ccccc12	316% (active)	110% (active)	294% (active)	inactive	–	–	–	–
COc1ccc(S(=O)(=O)NCCOc2ccccc2)cc1OC	–	–	–	inactive	inactive	inactive	inactive	–
CCC(=O)NNc1nc2c(Cl)cccc2s1	–	–	–	inactive	inactive	inactive	inactive	–
Cc1ccc(SCC2(O)CCN(S(=O)(=O)c3ccc(Cl)cc3)CC2)cc1	–	–	–	inactive	inactive	inactive	inactive	–
CCOC(=O)c1[nH]c(C=O)c(C(=O)OCC)c1C	–	–	–	inactive	inactive	inactive	inactive	–
COc1cccc(CN(C)C(=O)c2cc(COc3ccc4ncccc4c3)on2)c1	–	–	–	inactive	inactive	inactive	inactive	–
CCCCn1c(N)c(C(=S)NC(=O)CC(C)(C)C)c(=O)n(C)c1=O	140% (active)	37.5% (active)	148% (active)	inactive	–	–	–	–
COc1ccc(CNC(=O)CNC(C)c2ccc(F)cc2)cc1 (stereo not given)	–	–	–	inactive	inactive	inactive	inactive	–
CCOC(=O)/C(=C\c1cccnc1)C(=O)c1cc(C(C)=O)c(Nc2ccccc2)s1	–	–	–	inactive	inactive	inactive	inactive	–
CC(C)C(NC(=O)Nc1ccccc1)C(=O)Nc1cccc(S(=O)(=O)N(C)C)c1 (stereo not given)	232% (active)	67.5% (active)	232% (active)	inactive	–	–	–	–
CC(CCc1ccccc1)NC(=S)NC(=O)c1ccco1 (stereo not given)	214% (active)	69.5% (active)	251% (active)	inactive	–	–	–	–
CC(C)Cn1c(=S)[nH]c2cc(Cl)ccc21	196% (active)	70.5% (active)	225% (active)	inactive	–	–	–	–
COc1ccc(OC)c(NC(=O)C(=O)NNC(=O)COc2ccc(Br)cc2C)c1	520% (active)	346% (active)	614% (active)	inactive	–	–	–	–
Cc1ccc(-c2nc3c(Cl)cc(Cl)cc3c(=O)n2O)cc1	828% (active)	414% (active)	820% (active)	inactive	–	–	–	–
COc1ccc(C)cc1NC(=O)C(=O)NNC(=O)COc1ccc(Cl)cc1	166% (active)	195% (active)	258% (active)	inactive	–	–	–	–
Cc1[nH]c(-c2ccccn2)nc(=S)c1Cl	244% (active)	106% (active)	262% (active)	inactive	–	–	–	–
CCOc1ccc(C2C(C#N)=C(N)N(c3sc4c(c3C#N)CCCC4)C3=C2C(=O)CCC3)cc1 (stereo not given)	–	–	–	inactive	inactive	inactive	inactive	–
CC(Sc1nnnn1-c1ccc(O)cc1)C(=O)NC1CCCCC1C (stereo not given)	–	–	–	inactive	inactive	inactive	inactive	–
O=S(=O)(Nc1ccccc1Cl)c1ccc(NS(=O)(=O)c2cccs2)cc1	–	26.5% (active)	–	inactive	inactive	–	inactive	–
O=C(c1ccccc1[N+](=O)[O-])N1CCN(c2ccc(N3CCOCC3)nn2)CC1	–	–	–	inactive	inactive	inactive	inactive	–
